Active and inactive are the calls of the source. No cut-off for these calls is given here.
Legend:
[1] = test system: N2a695; experiment: Inhibition of beta secretase in mouse N2a695 cells assessed as reduction in A-beta 40 levels at 5 uM treated 1 hr after BACE IV treatment and further incubated for 5 hrs by ELISA; format: cell-based
Summary of the method: (§1)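 N2a695 cells pretreated with BACE IV for 1 h, then treated with compound plus BACE IV for 5 h. Secreted Aβ40 and Aβ42 measured by ELISA.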

[2] = test system: N2a695; experiment: Inhibition of beta secretase in mouse N2a695 cells assessed as reduction in A-beta 42 levels at 5 uM treated 1 hr after BACE IV treatment and further incubated for 5 hrs by ELISA; format: cell-based; summary of the method: as §1
[3] = test system: Mus musculus; experiment: Inhibition of FA-soluble A-beta-40 levels in 2xTg AD mouse model at 100 mg/kg, po BID for 4 days and once daily on day 5 by ELISA; format: functional, organism-based; settings: time 5.0 day
Summary of the method: (§2)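 2xTg AD females (APP Swedish/PS1ΔE9), 5 months old, n = 7 per group. 2a-mesylate 20 mg/mL in water with 0.1% methylcellulose, 100 mg/kg by gavage, or vehicle, twice daily 8 h apart for 4 days, then once on day 5. Euthanized 4 h after last dose. Left hemisphere homogenized in 1% Triton X-100 TBS (pH 7.4), then insoluble Aβ extracted with 70% formic acid and measured by ELISA.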

[4] = test system: Mus musculus; experiment: Inhibition of FA-soluble A-beta-42 levels in 2xTg AD mouse model at 100 mg/kg, po BID for 4 days and once daily on day 5 by ELISA; format: functional, organism-based; summary of the method: as §2
[5] = test system: N2a695; experiment: Inhibition of beta secretase in mouse N2a695 cells assessed as reduction in A-beta 40 levels at 5 to 10 uM incubated for 5 hrs by ELISA; format: cell-based; settings: dose 5-10 µM
Summary of the method: (§3)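 Mouse N2a695 cells (N2a overexpressing human APP695), grown in Opti-MEM/DMEM with 5% FBS and geneticin at 37 °C, 5% CO₂. Cells seeded overnight in 6-well plates, >95% confluent, then given fresh medium with compounds (2.5–10 μM, diluted from DMSO stocks) for 5 h. Secreted Aβ40/Aβ42 measured by ELISA or MSD ELISA against DMSO control; 2–3 experiments averaged.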

[6] = test system: N2a695; experiment: Inhibition of beta secretase in mouse N2a695 cells assessed as reduction in A-beta 42 levels at 5 to 10 uM incubated for 5 hrs by ELISA; format: cell-based; settings: dose 5-10 µM; summary of the method: as §3
[7] = test system: N2a695; experiment: Inhibition of beta secretase in mouse N2a695 cells assessed as reduction in A-beta 42 levels at 10 uM incubated for 5 hrs by ELISA; format: cell-based; summary of the method: as §3
[8] = test system: N2a; experiment: Inhibition of gamma secretase in mouse N2a cells expressing FL APP695 assessed as reduction of A-beta levels at 1 uM incubated for 5 hrs by MSD-ELISA; format: cell-based
[9] = test system: N2a; experiment: Inhibition of beta secretase in mouse N2a cells expressing FL APP695 assessed as reduction of A-beta levels at 2 uM incubated for 5 hrs by MSD-ELISA
[10] = Drug level in brain of wild-type mouse at 50 mg/kg, po after 6 hrs by LC-MS/MS analysis; settings: in vivo
[11] = Drug level in brain of wild-type mouse at 50 mg/kg, po after 12 hrs by LC-MS/MS analysis; settings: in vivo
[12] = Drug level in plasma of wild-type mouse at 50 mg/kg, po after 24 hrs by LC-MS/MS analysis; settings: in vivo
[13] = Drug level in plasma of wild-type mouse at 50 mg/kg, po after 12 hrs by LC-MS/MS analysis; settings: in vivo
[14] = Stability in human liver microsomes assessed as parent compound remaining level at 1 uM after 1 hrs by HPLC-MS/MS analysis; format: ADME, Microsome; settings: read-out: Stabilty
[15] = Stability in human liver microsomes assessed as parent compound remaining level at 10 uM after 1 hrs by HPLC-MS/MS analysis; format: ADME, Microsome; settings: read-out: Stabilty
[16] = Stability in mouse liver microsomes assessed as parent compound remaining level at 10 uM after 1 hrs by HPLC-MS/MS analysis; format: ADME, Microsome; settings: read-out: Stabilty
[17] = Stability in mouse liver microsomes assessed as parent compound remaining level at 1 uM after 1 hrs by HPLC-MS/MS analysis; format: ADME, Microsome; settings: read-out: Stabilty
[18] = Stability in human liver microsomes assessed as parent compound remaining level at 10 uM after 0.5 hrs by HPLC-MS/MS analysis; format: ADME, Microsome; settings: read-out: Stabilty
[19] = Stability in human liver microsomes assessed as parent compound remaining level at 1 uM after 0.5 hrs by HPLC-MS/MS analysis; format: ADME, Microsome; settings: read-out: Stabilty
[20] = Stability in mouse liver microsomes assessed as parent compound remaining level at 10 uM after 0.5 hrs by HPLC-MS/MS analysis; format: ADME, Microsome; settings: read-out: Stabilty
[21] = Stability in mouse liver microsomes assessed as parent compound remaining level at 1 uM after 0.5 hrs by HPLC-MS/MS analysis; format: ADME, Microsome; settings: read-out: Stabilty
[22] = Drug level in C57BL/6J mouse plasma at 50 mg/kg, ip measured after 4 hrs by LC-MS/MS analysis; format: ADME, organism-based
Summary of the method: (§4)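 Mesylate salts in water ([…], 125 μL) given i.p. at 50 or 150 mg/kg to 8-week-old male C57BL/6J mice. Brain and plasma harvested 4 h post-dose and snap-frozen. Brain homogenized and extracted twice with ethanol, plasma extracted with acetonitrile, both with internal standard. Drug quantified by LC-MS/MS; n = 3 or 4.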

[23] = Drug level in C57BL/6J mouse brain at 50 mg/kg, ip measured after 4 hrs by LC-MS/MS analysis; format: ADME, organism-based; settings: read-out: Drug uptake; summary of the method: as §4
[24] = Toxicity in mouse up to 150 mg/kg, po QD for 5 days; format: organism-based; settings: in vivo, 120 h, time 5 day
Summary of the method: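 Wild-type mice given the compound by oral gavage, increasing amounts up to 150 mg/kg once daily for 5 days. Animals observed for signs of toxicity.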

[25] = Toxicity in mouse N2a695 cells assessed as reduction in cell viability at 5 to 10 uM incubated for 5 hrs; format: cell-based; settings: n2a695, 5 h, dose 5-10 µM
Summary of the method: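 N2a cells exposed to compounds at 10 μM for 5 h alongside the Aβ assay. Cell viability/density compared with DMSO control.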

[26] = Inhibition of beta secretase in mouse N2a695 cells assessed as reduction in A-beta 40 levels incubated for 5 hrs by ELISA; format: cell-based; settings: N2a695, 5 h; summary of the method: as §3
[27] = Inhibition of beta secretase in mouse N2a695 cells assessed as reduction in A-beta 42 levels incubated for 5 hrs by ELISA; format: cell-based; settings: N2a695, 5 h; summary of the method: as §3
[28] = test system: N2a; experiment: Inhibition of gamma secretase in mouse N2a cells expressing APP-C99 assessed as reduction of A-beta42 levels at 10 uM incubated for 5 hrs by MSD-ELISA relative to control; format: cell-based
Summary of the method: (§5)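 N2a cells transfected with plasmids for full-length APP695 or APP-C99. After 48 h, fresh medium with compounds (10 μM) added for 5 h. Supernatant Aβ40, Aβ42, sAPPα and sAPPβ measured by MSD ELISA against DMSO; BACE IV (2 μM) and DAPT (1 μM) run alongside.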

[29] = test system: N2a; experiment: Inhibition of gamma secretase in mouse N2a cells expressing APP-C99 assessed as reduction of A-beta40 levels at 10 uM incubated for 5 hrs by MSD-ELISA relative to control; format: cell-based; summary of the method: as §5
[30] = Drug level in C57BL/6J mouse plasma at 150 mg/kg, ip measured after 4 hrs by LC-MS/MS analysis; format: ADME, organism-based; summary of the method: as §4
[31] = Drug level in C57BL/6J mouse brain at 150 mg/kg, ip measured after 4 hrs by LC-MS/MS analysis; format: ADME, organism-based; settings: read-out: Drug uptake; summary of the method: as §4

| Compound | concentration at 4 h [22] [nM] | concentration at 4 h [23] [ng/g] | IC50 [26] [µM] | IC50 [27] [µM] | inhibition [5] | inhibition [6] | Activity [25] | further results |
| --- | --- | --- | --- | --- | --- | --- | --- | --- |
| Cc1ccc(NC(=O)c2ccc(CCN(C)C)cc2)cc1Nc1nccc(-c2cccnc2)n1 [listing 1 of 2 here] | – | – | – | – | Active | Active | – | inhibition [1]: Active; inhibition [2]: Active; inhibition [3]: Active; inhibition [4]: Active |
| CNCCc1ccc(C(=O)Nc2ccc(C)c(Nc3nccc(-c4cccnc4)n3)c2)cc1 | – | – | – | – | – | – | – | inhibition [7]: Active |
| Cc1ccc(NC(=O)c2ccc(CCN)cc2)cc1Nc1nccc(-c2cccnc2)n1 | – | – | – | – | – | – | – | inhibition [7]: Active |
| C[C@H](NC(=O)Cc1cc(F)cc(F)c1)C(=O)N[C@H](C(=O)OC(C)(C)C)c1ccccc1 | – | – | – | – | – | – | – | inhibition [8]: Active; inhibition [9]: Active |
| CS(=O)(=O)O.Cc1ccc(NC(=O)c2ccc(CCN(C)C)cc2)cc1Nc1nccc(-c2cccnc2)n1 | – | – | – | – | – | – | – | Drug uptake [10]: Active; Drug uptake [11]: Not Active; Drug uptake [12]: Not Active; Drug uptake [13]: Active |
| Cc1ccc(NC(=O)c2ccc(C3CCCN(C)C3)cc2)cc1Nc1nccc(-c2cccnc2)n1 (configuration not stated) | 2300 | 39 | > 5 | > 5 | Active | Active | Non-Toxic | – |
| Cc1ccc(NC(=O)c2ccc(CCN(C)C)cc2C(F)(F)F)cc1Nc1nccc(-c2cccnc2)n1 | – | – | > 5 | > 5 | Active | Active | Non-Toxic | inhibition [28]: 25%; inhibition [29]: 25%; concentration at 4 h [30]: 11600 nM; concentration at 4 h [31]: 60 ng/g |

Further lines, with some results ahead:

| concentration at 4 h [22] [nM] | concentration at 4 h [23] [ng/g] | IC50 [26] [µM] | IC50 [27] [µM] | Compound | inhibition [5] | inhibition [6] | Activity [25] | further results |
| --- | --- | --- | --- | --- | --- | --- | --- | --- |
| 100 | < 1 | – | – | CS(=O)(=O)O.Cc1ccc(NC(=O)c2ccc(CN3CCN(C)CC3)cc2)cc1Nc1nccc(-c2cccnc2)n1 [IMATINIB MESYLATE] | – | – | – | remaining at 1 h, 1 µM [14]: 15.9%; remaining at 1 h, 10 µM [15]: 66.4%; remaining at 1 h, 10 µM [16]: 5.1%; remaining at 1 h, 1 µM [17]: 1.7%; remaining at 0.5 h, 10 µM [18]: 95.4%; remaining at 0.5 h, 1 µM [19]: 40.4%; remaining at 0.5 h, 10 µM [20]: 22.5%; remaining at 0.5 h, 1 µM [21]: 7.3% |
| 2500 | 27 | > 5 | > 5 | Cc1ccc(NC(=O)c2ccc(CCN(C)C)cc2)cc1Nc1nccc(-c2cccnc2)n1 [listing 2 of 2 here] | – | – | Non-Toxic | Activity [24]: Non-Toxic; remaining at 1 h, 1 µM [14]: 29.2%; remaining at 1 h, 10 µM [15]: 56.5%; remaining at 1 h, 10 µM [16]: 2.3%; remaining at 1 h, 1 µM [17]: 1.3%; remaining at 0.5 h, 10 µM [18]: 77.1%; remaining at 0.5 h, 1 µM [19]: 61.9%; remaining at 0.5 h, 10 µM [20]: 15.1%; remaining at 0.5 h, 1 µM [21]: 7.9% |
| – | 127 | > 5 | > 5 | Cc1ccc(NC(=O)c2ccc(C3CCN(C)CC3)cc2)cc1Nc1nccc(-c2cccnc2)n1 | Active | Active | Non-Toxic | – |
| 1000 | 21 | > 5 | > 5 | Cc1ccc(NC(=O)c2ccc(N3CCN(C)CC3)cc2)cc1Nc1nccc(-c2cccnc2)n1 | Active | Active | Non-Toxic | – |
